Results of several laboratories.
Lines come from different studies, so protocols differ.
Target: Phosphorylase b kinase gamma catalytic chain, skeletal muscle/heart isoform (PHKG1, Homo sapiens, UniProt Q16816)

SMILES | assay | setting | endpoint | value
CN1CC(Oc2cnc(C#N)cc2-c2ccn3nc(NC(=O)C4CC4)cc3c2)C1 | enzyme activity, inhibitor | 1 µM | inhibition | 8%
CC(C)(C)c1nc2c(s1)c1nc(N)ncc1c1ccc(NS(=O)(=O)c3c(F)cccc3F)c(F)c12 | enzyme activity, inhibitor, radiometric | 1 µM | remaining activity | 98%
CC(=O)Nc1c(C(C)=O)c(=O)n(C)c2nc(-c3ccc(Cl)cc3Cl)c(-c3ccc(Cl)cc3)cc12 | cell-free assay, competition with immobilised ligand | 1 µM | remaining binding | 100%
O=C1NC(=O)c2cc(Nc3ccc(F)cc3)c(Nc3ccc(F)cc3)cc21 | cell-free assay | 0.5 µM | remaining signal | 94.8%
CCCS(=O)(=O)Nc1ccc(F)c(C(=O)c2c[nH]c3ncc(-c4ccc(Cl)cc4)cc23)c1F | enzyme activity, inhibitor | 1 µM | inhibition | < 20%
c1ccc(CNc2nc(N3CCOc4ccccc43)nc3c2CCCC3)cc1 | target engagement in cells, inhibitor, chemoproteomics | 20 mM | inhibition | 2%
COc1cc2ncnc(Nc3ccc(Oc4ccccc4)c(C)c3C)c2cc1OC | enzyme activity, inhibitor | 1 µM | inhibition | 2%
CN(C)C(=O)Cn1cc(-c2nc([C@@](C)(c3ccc(-c4cnc(N)nc4)cc3)C3CC3)no2)cn1 | cell-free assay, competition with immobilised ligand | 1 µM | remaining binding | 77%
Cc1sc(C(=O)NC2COC2)cc1-n1cc(NC(=O)Nc2c(F)cccc2Cl)cn1 | enzyme activity, inhibitor | 10 µM | remaining activity | 84%
CS(=O)(=O)N1CCCC(NC(=O)[C@H](CCC2CCCCC2)NC(=O)c2ccc(CNc3ncnc4c3nnn4-c3ccccc3)cc2)C1 (some centres unmarked) | cell-free assay, competition with immobilised ligand | 0.1 µM | remaining binding | 87%
Cn1c(=O)n(-c2ccc(C(C)(C)C#N)cc2)c2c3cc(-c4cnc5ccccc5c4)ccc3ncc21 | enzyme activity, inhibitor | 10 µM | remaining activity | 95%
COc1cc(Cl)c(C(=O)N[C@@H](CN[C@H]2CC[C@@H](N)CC2)Cc2ccc(C#N)cc2)cc1-c1ccc(CN[C@H](C)c2ccc(C)cc2)o1 | enzyme activity, inhibitor | 1 µM | remaining activity | 68%
Nc1nc(NC2CCCCC2)sc1C(=O)c1ccccc1 | enzyme activity, inhibitor | 10 µM | remaining activity | 105%
Cc1c(C(=O)O)cc(-c2ccc(C3CCNCC3)cc2)c2ccc(-c3ccc(C(F)(F)F)cc3)cc12 | cell-free assay, competition with immobilised ligand | 1 µM | remaining binding | 100%
CC(C)(O)[C@H]1CC[C@H](Nc2ccc3ncc(-c4cccc(C(F)(F)F)c4)n3n2)CC1 | enzyme activity, inhibitor | 1 µM | remaining activity | 84.1%
COc1cccc(CNC(=O)c2nc3scc(COCc4ccc(C(=O)O)cc4)c3c(=O)[nH]2)c1 | cell-free assay, competition with immobilised ligand | 1 µM | remaining binding | 100%
CC(C)(C)C(=O)c1sc(NC2CCCCC2)nc1N | enzyme activity, inhibitor | 10 µM | remaining activity | 112%
C[C@@H]1CN(c2cc(-c3nn(C)c4ccc(OC5(C)CC5)cc34)ncn2)C[C@H](C)O1 | cell-free assay, competition with immobilised ligand | 1 µM | remaining binding | 90%
O=C(Nc1cnn(-c2csc(C(=O)NC3COC3)c2)c1)Nc1ccccc1Cl | enzyme activity, inhibitor | 5 µM | remaining activity | 102%
O=C1Nc2ccc(Cl)cc2C1=Cc1cc(Cl)c(O)c(Cl)c1 | cell-free assay | 0.5 µM | remaining signal | 86.4%
